# Laboratory results from ChEMBL document CHEMBL4177648, “Benzofuran-dihydropyridine hybrids: A new class of potential bone anabolic agents” (Bioorg Med Chem, 2017).
# Calls of active or inactive are those of the source. The rule behind the calls is not given here.
# Columns and labels:
# Calvarial osteoblast [1] = assay: Upregulation of Runx2 mRNA levels in rat calvarial osteoblasts at 10 nM after 48 hrs by qRT-PCR analysis relative to control; type: functional
# Summary of the method: (§1)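 Rat pup calvarial osteoblasts were treated for 48 h with compound. Total RNA was extracted with TRIzol and checked by A260 and A260/A280. qRT-PCR used 45 cycles (94 °C, 62 °C, 72 °C steps) and was normalised to GAPDH. Fold change is over untreated cells; n=5, mean ± SEM.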
# Rattus norvegicus [2] = assay: Osteogenic activity in Sprague-Dawley rat drill-hole fracture model assessed as bone formation at 10 mg/kg/day by H and E staining-based analysis relative to control; type: functional, organism-based
# Summary of the method: (§2)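 Drill-hole femur defect in female Sprague-Dawley rats with oral dosing at 10 mg·kg⁻¹·day⁻¹ or gum acacia vehicle for 14 days. Bones were decalcified in EDTA and the callus at the defect site was stained with H&E; n=6/group.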
# Calvarial osteoblast [3] = assay: Anabolic activity in rat calvarial osteoblasts assessed as induction of alkaline phosphatase activity at 100 uM after 48 hrs in presence of beta-glycerophosphate and ascorbic acid by p-nitrophenyl phosphate substrate based assay (reference value: 1 to 1.21); type: functional
# Rattus norvegicus [4] = assay: Osteogenic activity in Sprague-Dawley rat drill-hole fracture model assessed as increase in connection density at 10 mg/kg/day for 14 consecutive days by micro CT-scan analysis; type: functional, organism-based
# Summary of the method: (§3)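 Adult female Sprague-Dawley rats (200 ± 20 g, 12 weeks) under ketamine/xylazine anaesthesia received a 0.8 mm drill-hole defect in the femoral diaphysis, 2 cm above the knee. Dosing was oral at 10 mg·kg⁻¹·day⁻¹, or gum acacia vehicle, for 14 days starting the next day. The defect was scanned by micro-CT at 18 µm voxel and 70 kV; n=6/group.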
# Rattus norvegicus [5] = assay: Osteogenic activity in Sprague-Dawley rat drill-hole fracture model assessed as increase in mineral deposition at 10 mg/kg/day by calcein labeling-based confocal microscopy analysis
# Rattus norvegicus [6] = assay: Upregulation of Bmp2 mRNA in rat pup calvarial tissue at >10 mg/kg/day administered subcutaneously for 3 consecutive days by qRT-PCR analysis; type: functional, organism-based
# Summary of the method: (§4)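 Rat pups received subcutaneous injections at the calvarial skull site of 0.1, 0.5, 1.0, 5.0, 10 or 20 mg·kg⁻¹·day⁻¹, or normal-saline vehicle, for 3 consecutive days. Calvaria were then collected, RNA was isolated with TRIzol, and Runx2 and Bmp2 were measured by qRT-PCR; n=5, mean ± SEM.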
# Calvarial osteoblast [7] = assay: Induction of mineralization in rat calvarial osteoblasts at 0.1 nM to 10 nM after 21 days by Alizarin-red dye based assay; type: functional, cell-based
# Summary of the method: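 Rat pup calvarial osteoblasts were seeded at 1×10^4 cells/well in differentiation medium with compound. Medium was changed every other day for 21 days. Cells were fixed in 4% paraformaldehyde and stained with 40 mM Alizarin red (pH 4.5). Stain was extracted with 10% acetic acid, heated to 85 °C, and neutralised with NH4OH. Absorbance was read at 405 nm.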
# Calvarial osteoblast [8] = assay: Anabolic activity in rat calvarial osteoblasts assessed as induction of alkaline phosphatase activity at 1 uM after 48 hrs in presence of beta-glycerophosphate and ascorbic acid by p-nitrophenyl phosphate substrate based assay (reference value: 1 to 1.21); type: functional
# Calvarial osteoblast [9] = assay: Upregulation of Col1 mRNA levels in rat calvarial osteoblasts at 100 pM after 48 hrs by qRT-PCR analysis relative to control; type: functional; summary of the method: as §1
# Calvarial osteoblast [10] = assay: Anabolic activity in rat calvarial osteoblasts assessed as induction of alkaline phosphatase activity after 48 hrs in presence of beta-glycerophosphate and ascorbic acid by p-nitrophenyl phosphate substrate based assay; type: functional, cell-based
# Calvarial osteoblast [11] = assay: Upregulation of RUNX2 expression levels in rat calvarial osteoblasts at 100 pM after 48 hrs by Western blot analysis; type: functional, cell-based
# Rattus norvegicus [12] = assay: Osteogenic activity in Sprague-Dawley rat drill-hole fracture model assessed as increase in Bmp2 expression levels at 10 mg/kg/day by qRT-PCR analysis; type: functional, organism-based
# Calvarial osteoblast [13] = assay: Upregulation of Bmp2 expression levels in rat calvarial osteoblasts at 100 pM after 48 hrs by ELISA; type: functional, cell-based
# Summary of the method: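 Calvarial osteoblasts were seeded at 5×10^3 cells/well and treated 48 h at 100 pM in α-MEM with 1% charcoal-stripped FCS. BMP2 in the culture supernatant was measured by sandwich ELISA, with OD read at 450 nm.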
# Calvarial osteoblast [14] = assay: Upregulation of COL1 expression levels in rat calvarial osteoblasts at 100 pM after 48 hrs by Western blot analysis; type: functional, cell-based
# Rattus norvegicus [15] = assay: Hepatotoxicity in Sprague-Dawley rat drill-hole fracture model assessed as morphological alterations at 10 mg/kg, po qd for 14 days by haematoxylin and eosin staining-based microscopic analysis; type: toxicity, organism-based; conditions: in vivo, 336 h
# Summary of the method: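 From the next day they were dosed orally for 14 days, 6 per group, with vehicle gum acacia in water. Livers were collected at the end, cut into 5 µm paraffin sections, dewaxed, stained with H&E and examined by light microscopy.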
# Calvarial osteoblast [16] = assay: Upregulation of Bmp2 mRNA levels in rat calvarial osteoblasts at 10 nM after 48 hrs by qRT-PCR analysis relative to control; type: functional; summary of the method: as §1
# Calvarial osteoblast [17] = assay: Upregulation of Col1 mRNA levels in rat calvarial osteoblasts at 10 nM after 48 hrs by qRT-PCR analysis relative to control; type: functional; summary of the method: as §1
# Calvarial osteoblast [18] = assay: Cytotoxicity against rat calvarial osteoblasts at 0.000001 uM to 1 uM after 48 hrs by MTT assay; type: cell-based; conditions: 1 pM
# Summary of the method: (§5)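 Primary osteoblasts from calvaria of 1–2-day-old rat pups, released by sequential dispase/collagenase P digestion and grown in α-MEM with 10% FCS to 70–80% confluence. Seeded at 2000 cells/well and treated with 1 pM to 100 µM for 48 h in differentiation medium (10 mM β-glycerophosphate, 50 µg/mL ascorbic acid). Viability read by MTT against untreated control; n=8, mean ± SEM.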
# Calvarial osteoblast [19] = assay: Upregulation of Bmp2 mRNA levels in rat calvarial osteoblasts at 100 pM after 48 hrs by qRT-PCR analysis relative to control; type: functional; summary of the method: as §1
# Rattus norvegicus [20] = assay: Osteogenic activity in Sprague-Dawley rat drill-hole fracture model assessed as increase in trabecular thickness at 10 mg/kg/day for 14 consecutive days by micro CT-scan analysis; type: functional, organism-based; summary of the method: as §3
# Calvarial osteoblast [21] = assay: Anabolic activity in rat calvarial osteoblasts assessed as induction of alkaline phosphatase activity at 100 pM after 48 hrs in presence of beta-glycerophosphate and ascorbic acid by p-nitrophenyl phosphate substrate based assay (reference value: 1 to 1.21); type: functional
# Rattus norvegicus [22] = assay: Upregulation of Runx2 mRNA in rat pup calvarial tissue at >10 mg/kg/day administered subcutaneously for 3 consecutive days by qRT-PCR analysis; type: functional, organism-based; summary of the method: as §4
# Rattus norvegicus [23] = assay: Osteogenic activity in Sprague-Dawley rat drill-hole fracture model assessed as enhanced callus regeneration of femur bone at 10 mg/kg/day by H and E staining-based analysis; type: functional, organism-based; summary of the method: as §2
# Calvarial osteoblast [24] = assay: Cytotoxicity against rat calvarial osteoblasts at 100 uM after 48 hrs by MTT assay; type: cell-based; summary of the method: as §5
# Rattus norvegicus [25] = assay: Osteogenic activity in Sprague-Dawley rat drill-hole fracture model assessed as increase in bone volume/trabecular volume at 10 mg/kg/day for 14 consecutive days by micro CT-scan analysis; type: functional, organism-based; summary of the method: as §3
# Calvarial osteoblast [26] = assay: Upregulation of Runx2 mRNA levels in rat calvarial osteoblasts at 100 pM after 48 hrs by qRT-PCR analysis relative to control; type: functional; summary of the method: as §1
# Rattus norvegicus [27] = assay: Osteogenic activity in Sprague-Dawley rat drill-hole fracture model assessed as enhanced callus regeneration of femur bone at 10 mg/kg/day by calcein labeling based confocal microscopic method; type: functional
# Summary of the method: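 Drill-hole femur defect in female Sprague-Dawley rats with oral dosing at 10 mg·kg⁻¹·day⁻¹ for 14 days. Calcein (20 mg/kg i.p.) was given 2 days before autopsy. Acrylic-embedded 50 µm bone sections were imaged by confocal microscopy, and mean calcein intensity per pixel was quantified at the defect; n=6/group.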
# Rattus norvegicus [28] = assay: Upregulation of Runx2 mRNA in rat pup calvarial tissue at 1 to 10 mg/kg/day administered subcutaneously for 3 consecutive days by qRT-PCR analysis; type: functional, organism-based; summary of the method: as §4
# Calvarial osteoblast [29] = assay: Anabolic activity in rat calvarial osteoblasts assessed as induction of alkaline phosphatase activity at 1 pM after 48 hrs in presence of beta-glycerophosphate and ascorbic acid by p-nitrophenyl phosphate substrate based assay (reference value: 1 to 1.21); type: functional
# Rattus norvegicus [30] = assay: Upregulation of Bmp2 mRNA in rat pup calvarial tissue at 1 to 10 mg/kg/day administered subcutaneously for 3 consecutive days by qRT-PCR analysis; type: functional, organism-based; summary of the method: as §4
# Calvarial osteoblast [31] = assay: Upregulation of BMP2 expression levels in rat calvarial osteoblasts at 100 pM after 48 hrs by Western blot analysis; type: functional, cell-based
# Calvarial osteoblast [32] = assay: Upregulation of ALP mRNA levels in rat calvarial osteoblasts at 100 pM after 48 hrs by qRT-PCR analysis relative to control; type: functional; summary of the method: as §1
# Calvarial osteoblast [33] = assay: Anabolic activity in rat calvarial osteoblasts assessed as induction of alkaline phosphatase activity at 10 nM after 48 hrs in presence of beta-glycerophosphate and ascorbic acid by p-nitrophenyl phosphate substrate based assay (reference value: 1 to 1.21); type: functional
# Rattus norvegicus [34] = assay: Osteogenic activity in Sprague-Dawley rat drill-hole fracture model assessed as increase in trabecular number at 10 mg/kg/day for 14 consecutive days by micro CT-scan analysis; type: functional, organism-based; summary of the method: as §3
# Calvarial osteoblast [35] = assay: Upregulation of Osx mRNA levels in rat calvarial osteoblasts at 100 pM after 48 hrs by qRT-PCR analysis relative to control; type: functional; summary of the method: as §1
smiles,measurement,setting,value
CCOC(=O)C1=C(C)NC2=C(C(=O)CCC2)C1c1cc(C(C)CC)c2oc(C(=O)c3ccc(C)cc3)cc2c1 (stereo not given),fold change (FC),Calvarial osteoblast [1],3.4
same,Activity,Rattus norvegicus [2],Active
same,OD,Calvarial osteoblast [3],0.36
same,Activity,Rattus norvegicus [4],Active
same,Activity,Rattus norvegicus [5],Active
same,Activity,Rattus norvegicus [6],inactive
same,Activity,Calvarial osteoblast [7],Active
same,OD,Calvarial osteoblast [8],1.16
same,fold change (FC),Calvarial osteoblast [9],5
same,EC50,Calvarial osteoblast [10],0.1 nM
same,Activity,Calvarial osteoblast [11],Active
same,Activity,Rattus norvegicus [12],Active
same,Activity,Calvarial osteoblast [13],Active
same,Activity,Calvarial osteoblast [14],Active
same,Activity,Rattus norvegicus [15],Non-Toxic
same,fold change (FC),Calvarial osteoblast [16],3.1
same,fold change (FC),Calvarial osteoblast [17],3.7
same,Activity,Calvarial osteoblast [18],Non-Toxic
same,fold change (FC),Calvarial osteoblast [19],4.5
same,Activity,Rattus norvegicus [20],Active
same,OD,Calvarial osteoblast [21],1.32
same,Activity,Rattus norvegicus [22],inactive
same,Activity,Rattus norvegicus [23],Active
same,Activity,Calvarial osteoblast [24],Toxic
same,Activity,Rattus norvegicus [25],Active
same,fold change (FC),Calvarial osteoblast [26],3.9
same,Activity,Rattus norvegicus [27],40%
same,Activity,Rattus norvegicus [28],Active
same,OD,Calvarial osteoblast [29],1.14
same,Activity,Rattus norvegicus [30],Active
same,Activity,Calvarial osteoblast [31],Active
same,fold change (FC),Calvarial osteoblast [32],4.5
same,OD,Calvarial osteoblast [33],1.19
same,Activity,Rattus norvegicus [34],Active
same,fold change (FC),Calvarial osteoblast [35],3.7
